One may read the IC50 as the concentration needed to halve the response being measured. Lower therefore signals higher potency. What is called efflux ratio is a quotient of directional permeabilities that is used to spot active efflux.

SMILES strings stand for the structures. Active and inactive are the calls of the source. The calls are words filed in the database; no cut-off is given here. Bounds are passed on as bounds.

Data set [1] concerns MDA-MB-231. Briefly: Induction of apoptosis in human MDA-MB-231 cells assessed as p53 phosphorylation at Ser15 by Western blotting analysis. It is filed as functional, cell-based. Put shortly:
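Cells treated 24 h. About 10^6 cells lysed on ice 15 min in Hepes pH 7.4/Triton X-100 buffer with phosphatase and protease inhibitors, then spun 13,000 × g. 30 µg protein run on 12% SDS-PAGE and blotted to nitrocellulose. Primary anti-phospho-p53 (Ser15) and anti-p53 at 1:1000 for 2 h at room temperature, then HRP secondary and ECL densitometry. Results referred to untreated control.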
(In general: Immunoblotting shows a protein as a band on a membrane.)

The test system of data set [2] is Caco-2. Briefly: Induction of apoptosis in human Caco2 cells assessed as late apoptotic cells at 0.5 uM after 24 hrs by Annexin V/propidium iodide staining-based flow cytometric analysis (reference value: 2.20 +/- 0.77%). It is filed as functional. (Flow cytometry measures light scatter and fluorescence of single cells or particles in a stream.)
Data set [3] can be described thus: Effective permeability in Wistar rat small intestine at 50 uM measured after 5 mins in every 5 min interval up to 30 mins. In kind it is ADME, tissue-based. The following applies: not told, read-out: Peff. In outline: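 In situ intestinal perfusion in male Wistar rats fasted 2 h with water allowed. Anaesthesia with diazepam (1.67 mg/kg), ketamine (50 mg/kg) and atropine (1 mg/kg); animals kept at 37 °C. Perfusate sampled every 5 min from 5 to 30 min; absorption rate constant and Peff derived.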

Data set [4] relates to HeLa. Briefly: Cytotoxicity against human HeLa cells after 24 hrs by MTT assay. It is filed as functional, cell-based. Put shortly:
(§1)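 Cells seeded at 25000 per well and held 24 h at 37 °C in 5% CO2. Medium was then renewed and compounds added at increasing concentrations (DMSO 0.1%, or water for topotecan) for 24 h. MTT solution (5 mg/mL) was added for 3 h at 37 °C, then absorbance read at 570 nm, corrected at 630 nm. IC50 in µM.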
On the technique in general: Tetrazolium assays rely on reduction of a dye to a coloured formazan, in cell work by metabolically active cells.

In the next data set the test system is Small intestine. Briefly: Effective permeability in Wistar rat small intestine assessed as absorption rate coefficient at 50 uM measured after 5 mins in every 5 min interval up to 30 mins. It is filed as ADME, tissue-based. In outline:
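Male Wistar rats fasted 2 h with water available, then anaesthetised with diazepam (1.67 mg/kg), ketamine (50 mg/kg) and atropine (1 mg/kg) and kept at 37°C on a heated surface. In situ intestinal perfusion. Perfusate sampled from 5 min at 5 min intervals up to 30 min. Absorption rate constant (Ka) and Peff derived.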

In data set [5] the test system is MDA-MB-231. Briefly: Induction of apoptosis in human MDA-MB-231 cells assessed as inhibition of DNA synthesis at 0.8 to 1.6 uM after 24 hrs by BrdU staining-based ELISA. In kind it is functional, cell-based. Put shortly: (§2)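 BrdU colorimetric cell proliferation ELISA. Cells seeded at 25,000 per well, compounds added 24 h after seeding and incubated 24 h. Cells fixed and the immunoassay run per kit. Absorbance read at 370-492 nm over 3 intervals of 5 min; absorbance difference proportional to BrdU incorporation. Mean of three separate experiments in triplicate, compared with untreated control.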

In data set [6] the test system is Caco-2. Kind of data set: Induction of apoptosis in human Caco2 cells assessed as early apoptotic cells at 0.5 uM after 48 hrs by Annexin V/propidium iodide staining-based flow cytometric analysis (reference value: 0.72 +/- 0.03%). It is filed as functional.
Data set [7] relates to Caco-2. Kind of data set: Induction of apoptosis in human Caco2 cells assessed as vital cells at 0.5 uM after 24 hrs by Annexin V/propidium iodide staining-based flow cytometric analysis (reference value: 96.67 +/- 1.02%). In kind it is functional.
Data set [8] deals with MDA-MB-231. Kind of data set: Induction of apoptosis in human MDA-MB-231 cells assessed as inhibition of DNA synthesis after 24 hrs by BrdU staining-based ELISA. In kind it is functional, cell-based. In outline:
(§3)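 Cells seeded at 25,000/well; compounds added 24 h after seeding at a range of concentrations and incubated 24 h. Cells fixed, then colorimetric BrdU-incorporation ELISA. Absorbance read at 370-492 nm over 3 intervals of 5 min. Mean of three separate experiments with triplicate samples.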

Data set [9] in a line: Efflux ratio of effective permeability from basolateral to apical side over apical to basolateral side in human Caco2 cells at 10 to 50 uM after 15 to 90 mins by HPLC analysis. In kind it is ADME, cell-based. To be noted: Caco-2. Put shortly: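 Caco-2 monolayers (400,000 cells per polycarbonate transwell insert, 0.4 µm pores) grown in DMEM for 19-22 days at 37 °C and 5% CO2. TEER was checked before and after each run. Compound was placed on the donor side and buffer on the receiver side, in both apical-to-basal and basal-to-apical directions, at 37 °C with 50 rpm orbital shaking. Receiver samples were taken at 15, 30, 60 and 90 min with buffer replaced, and donor samples at start and end. Analysis was by HPLC; three independent experiments.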

The next data set deals with Jurkat. Briefly: Cytotoxicity against human Jurkat cells after 24 hrs by MTT assay. It is filed as functional, cell-based. In outline:
as §1

A short description of data set [10]: Effective permeability from apical to basolateral side in human Caco2 cells at 50 uM after 15 to 90 mins by HPLC analysis. The following applies: Caco-2, read-out: Peff. In kind it is ADME, cell-based. In outline: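 Caco-2 monolayers grown 19-22 days on polycarbonate transwell inserts (4.2 cm², 0.4 µm pore) at 37 °C, 5% CO2; TEER checked before and after each run. Compound added to donor side at 37 °C, 50 rpm. Receiver sampled at 15, 30, 60 and 90 min; donor sampled at start and end. HPLC analysis. Sodium azide, when used, placed on both sides. Three independent experiments.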

In data set [11] the test system is A-375. Kind of data set: Induction of apoptosis in human A375 cells assessed as inhibition of DNA synthesis after 24 hrs by BrdU staining-based ELISA. In kind it is functional, cell-based. Put shortly:
as §3

Data set [12] relates to Caco-2. Kind of data set: Induction of apoptosis in human Caco2 cells assessed as early apoptotic cells at 0.05 uM after 24 hrs by Annexin V/propidium iodide staining-based flow cytometric analysis (reference value: 0.72 +/- 0.03%). It is filed as functional.
The subject of data set [13] is Caco-2. Briefly: Induction of apoptosis in human Caco2 cells assessed as late apoptotic cells at 0.5 uM after 48 hrs by Annexin V/propidium iodide staining-based flow cytometric analysis (reference value: 2.20 +/- 0.77%). In kind it is functional.
Data set [14] has as its system Caco-2. Kind of data set: Induction of apoptosis in human Caco2 cells assessed as early apoptotic cells at 0.5 uM after 24 hrs by Annexin V/propidium iodide staining-based flow cytometric analysis (reference value: 0.72 +/- 0.03%). It is filed as functional.
Data set [15] relates to A-375. Briefly: Induction of apoptosis in human A375 cells assessed as inhibition of DNA synthesis at 0.8 to 1.6 uM after 24 hrs by BrdU staining-based ELISA. In kind it is functional, cell-based. In outline:
as §2

In data set [16] the test system is HeLa. Briefly: Induction of apoptosis in human HeLa cells assessed as inhibition of DNA synthesis after 24 hrs by BrdU staining-based ELISA. It is filed as functional, cell-based. Put shortly:
as §3

The subject of data set [17] is Caco-2. Kind of data set: Induction of apoptosis in human Caco2 cells assessed as necrotic cells at 0.05 uM after 24 hrs by Annexin V/propidium iodide staining-based flow cytometric analysis (reference value: 0.41 +/- 0.02%). It is filed as functional.
The subject of data set [18] is Caco-2. Briefly: Induction of apoptosis in human Caco2 cells assessed as necrotic cells at 0.05 uM after 48 hrs by Annexin V/propidium iodide staining-based flow cytometric analysis (reference value: 0.41 +/- 0.02%). In kind it is functional.
For data set [19], the system named is Caco-2. Briefly: Induction of apoptosis in human Caco2 cells assessed as vital cells at 0.5 uM after 48 hrs by Annexin V/propidium iodide staining-based flow cytometric analysis (reference value: 96.67 +/- 1.02%). It is filed as functional.
Data set [20] has as its system Caco-2. Briefly: Induction of apoptosis in human Caco2 cells assessed as vital cells at 0.05 uM after 48 hrs by Annexin V/propidium iodide staining-based flow cytometric analysis (reference value: 96.67 +/- 1.02%). In kind it is functional.

Turning to `CC[C@@]1(O)C(=O)OCc2c1cc1n(c2=O)Cc2cc3c(CN(C)C)c(O)ccc3nc2-1.Cl` [TOPOTECAN HYDROCHLORIDE], the outcome in the data set with MDA-MB-231 [1], in the data set on MDA-MB-231 [5] and in the data set with A-375 [15] was Active. Further, the Activity in the data set on Caco-2 [2] came out at 33.98%; with Caco-2 [6] it was 5.74%; with Caco-2 [7], 53.08%; with Caco-2 [12], 5.42%; in the data set on Caco-2 [13] it was 53.12%; in the data set on Caco-2 [14], 4.4%. For the same compound, the Activity was 3.64% with Caco-2 [17], 2.36% in the data set on Caco-2 [18], 38.26% with Caco-2 [19] and 45.2% in the data set on Caco-2 [20]. Also, the Papp at 5 min, 50 µM in [3] came out at 55.8 ×10⁻⁶ cm/s. Further, the figures for the IC50 in the data set with HeLa [4] and with Jurkat were 380 nM and 127 nM, respectively. The Ka in the data set with Small intestine came out at 2.25 h⁻¹. Also, the inhibition result in the data set with MDA-MB-231 [8], with A-375 [11] and in the data set on HeLa [16] was “Dose-dependent effect” each time. Also, in data set [9], the efflux ratio at up to 50 µM is greater than 1. Also, the Papp A→B at 50 µM in [10] was found to be 1.77 ×10⁻⁶ cm/s.

For the origin of these results see ChEMBL document CHEMBL3351736, “A promising camptothecin derivative: Semisynthesis, antitumor activity and intestinal permeability” (Eur J Med Chem, 2014).
